Experimental data: ChEMBL document CHEMBL5523707, “Novel Inhibitory Site Revealed by XAP044 Mode of Action on the Metabotropic Glutamate 7 Receptor Venus Flytrap Domain” (J Med Chem, 2024)
Calls of active or inactive are those of the source. The rule behind the calls is not given here.

Assays:
Rattus norvegicus [1] = species: Rattus norvegicus; assay: Ratio of pEC50 for antagonist activity against LSP4-202-induced rat mGlu7 activation transfected in HEK293 cells co-transfected with chimeric Gqi9 assessed as decrease in LSP4-202 potency to pEC50 for LSP4-202-induced rat mGlu7 activation transfected in HEK293 cells co-transfected with chimeric Gqi9; type: cell-based
How it was run: (§1)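 IP-One HTRF IP1 read-out in HEK293 transiently expressing rat mGlu7 plus chimeric Gqα9, 24 h after electroporation. LSP4-2022 concentration-response was tested with derivatives at 30 or 100 µM. Gives pEC50, pEC50/pEC50 control ratio, and max as % of LSP4-2022 maximal effect over basal. Triplicates, n independent experiments; paired t-test.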

[2] = target: Metabotropic glutamate receptor 7 (Rattus norvegicus, UniProt P35400); assay: Antagonist activity against rat mGlu7 activation transfected in HEK293 cells co-transfected with chimeric Gqi9 incubated for 24 hrs in presence of LSP4-2022 by IP-one HTRF assay; type: functional, cell-based
Sequence of Metabotropic glutamate receptor 7 (P35400 whole entry): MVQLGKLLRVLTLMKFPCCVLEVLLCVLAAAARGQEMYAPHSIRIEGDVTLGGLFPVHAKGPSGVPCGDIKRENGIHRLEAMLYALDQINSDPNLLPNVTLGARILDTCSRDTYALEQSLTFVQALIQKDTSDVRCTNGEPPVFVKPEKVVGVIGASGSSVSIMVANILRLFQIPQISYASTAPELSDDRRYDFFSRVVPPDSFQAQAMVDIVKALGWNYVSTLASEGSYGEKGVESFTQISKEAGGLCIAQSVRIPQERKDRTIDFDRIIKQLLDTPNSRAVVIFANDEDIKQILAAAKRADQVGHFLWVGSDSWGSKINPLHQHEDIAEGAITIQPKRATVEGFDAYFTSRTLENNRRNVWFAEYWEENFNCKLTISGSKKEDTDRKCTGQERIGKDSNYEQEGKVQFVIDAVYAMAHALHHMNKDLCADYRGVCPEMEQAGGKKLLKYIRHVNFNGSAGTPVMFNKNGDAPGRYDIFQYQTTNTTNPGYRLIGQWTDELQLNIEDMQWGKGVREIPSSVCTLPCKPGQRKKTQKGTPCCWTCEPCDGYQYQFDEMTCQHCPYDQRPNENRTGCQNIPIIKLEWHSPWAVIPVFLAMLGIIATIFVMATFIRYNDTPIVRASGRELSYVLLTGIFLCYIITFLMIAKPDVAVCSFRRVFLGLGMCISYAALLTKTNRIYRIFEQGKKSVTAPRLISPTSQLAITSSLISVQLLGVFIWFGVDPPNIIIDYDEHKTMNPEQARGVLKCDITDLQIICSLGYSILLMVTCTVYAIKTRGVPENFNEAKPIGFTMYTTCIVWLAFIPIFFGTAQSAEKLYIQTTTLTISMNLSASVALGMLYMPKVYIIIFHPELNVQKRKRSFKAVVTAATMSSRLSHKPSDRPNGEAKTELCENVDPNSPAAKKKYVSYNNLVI
How it was run: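 Inhibition curves were run with increasing inhibitor concentrations against IP1 production by 30 µM LSP4-2022. Rat mGlu7 was co-expressed with Gqα9 in HEK293 and assayed 24 h post-transfection with IP-One HTRF. IC50/pIC50 are means ± sem of independent experiments in triplicates. pIC50 compared to reference by unpaired t-test.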

[3] = target: Metabotropic glutamate receptor 7 (Rattus norvegicus) (UniProt P35400); assay: Competitive antagonist activity against rat mGlu7 receptor assessed as decrease in LSP4-202 effect at 0.3 to 30 uM by Schild plot analysis; conditions: filed as antagonist, dose 0.3-30 µM
Sequence of Metabotropic glutamate receptor 7 (Rattus norvegicus) (P35400 whole entry): as above
How it was run: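 Schild analysis used the shift of LSP4-2022 concentration-response curves in IP-One IP1 assays. Cells were HEK293 co-transfected with rat mGlu7 and Gqα9. Data are means ± sem of 3 to 11 experiments run in triplicates.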

Rattus norvegicus [4] = species: Rattus norvegicus; assay: Ratio of pEC50 for antagonist activity against LSP4-202 induced wild type rat mGlu7 assessed as decrease in LSP4-202 potency by measuring LSP4-202 pEC50 at 3 uM to pEC50 for LSP4-202-induced wild type rat mGlu7
Rattus norvegicus [5] = species: Rattus norvegicus; assay: Ratio of pEC50 for antagonist activity against LSP4-202 induced wild type rat mGlu7 assessed as decrease in LSP4-202 potency by measuring LSP4-202 pEC50 at 10 uM to pEC50 for LSP4-202-induced wild type rat mGlu7
Rattus norvegicus [6] = species: Rattus norvegicus; assay: Ratio of pEC50 for antagonist activity against LSP4-202 induced wild type rat mGlu7 assessed as decrease in LSP4-202 potency by measuring LSP4-202 pEC50 at 30 uM to pEC50 for LSP4-202-induced wild type rat mGlu7
[7] = Antagonist activity against LSP4-202-induced rat mGlu7 […] mutant assessed as decrease in LSP4-202 potency by measuring LSP4-202 pEC50 at 10 uM
[8] = Antagonist activity against LSP4-202-induced rat mGlu7 […] mutant assessed as decrease in LSP4-202 potency by measuring LSP4-202 pEC50 at 30 uM
[9] = Antagonist activity against LSP4-202-induced rat mGlu7 […] mutant assessed as decrease in LSP4-202 potency by measuring LSP4-202 pEC50 at 100 uM
[10] = Antagonist activity against LSP4-202-induced rat mGlu7 […] mutant assessed as decrease in LSP4-202 potency by measuring LSP4-202 pEC50 at 3 uM
Rattus norvegicus [11] = species: Rattus norvegicus; assay: Ratio of pEC50 for antagonist activity against LSP4-202 induced rat mGlu7 S229A mutant assessed as decrease in LSP4-202 potency by measuring LSP4-202 pEC50 at 10 uM to pEC50 for LSP4-202-induced rat mGlu7 S229A mutant
Rattus norvegicus [12] = species: Rattus norvegicus; assay: Ratio of pEC50 for antagonist activity against LSP4-202 induced rat mGlu7 S229A mutant assessed as decrease in LSP4-202 potency by measuring LSP4-202 pEC50 at 30 uM to pEC50 for LSP4-202-induced rat mGlu7 S229A mutant
Rattus norvegicus [13] = species: Rattus norvegicus; assay: Ratio of pEC50 for antagonist activity against LSP4-202 induced rat mGlu7 S229A mutant assessed as decrease in LSP4-202 potency by measuring LSP4-202 pEC50 at 100 uM to pEC50 for LSP4-202-induced rat mGlu7 S229A mutant
Rattus norvegicus [14] = species: Rattus norvegicus; assay: Ratio of pEC50 for antagonist activity against LSP4-202 induced rat mGlu7 S229A mutant assessed as decrease in LSP4-202 potency by measuring LSP4-202 pEC50 at 3 uM to pEC50 for LSP4-202-induced rat mGlu7 S229A mutant
[15] = target: Metabotropic glutamate receptor 7 (Rattus norvegicus) (UniProt P35400); assay: Antagonist activity against LSP4-202-induced rat mGlu7 activation transfected in HEK293 cells co-transfected with chimeric Gqi9 assessed as decrease in LSP4-202 potency by measuring LSP4-202 maximum efficacy at 30 to 100 uM incubated for 24 hrs by IP-one HTRF assay relative to control; type: functional, cell-based; conditions: filed as antagonist, dose 30-100 µM; how it was run: as §1
[16] = target: Metabotropic glutamate receptor 7 (Rattus norvegicus) (UniProt P35400); assay: Antagonist activity against LSP4-202-induced rat mGlu7 activation transfected in HEK293 cells co-transfected with chimeric Gqi9 assessed as decrease in LSP4-202 potency by measuring LSP4-202 pEC50 incubated for 24 hrs by IP-one HTRF assay; type: functional, cell-based; how it was run: as §1

O=C(COc1ccc(Br)cc1F)c1ccc(O)c(F)c1 showed a Ratio (Rattus norvegicus [1]) of under 0.6, an IC50 ([2]; read-out: IC50) of 950 nM and an IC50 ([2]; read-out: pIC50 (converted)) of 851 nM. The Activity [3] was “Active”, the Ratio (Rattus norvegicus [4]) was 0.82 and the Ratio (Rattus norvegicus [5]) was 0.72. For the same compound, the Ratio (Rattus norvegicus [6]) was 0.59, the EC50 [7] was 9.91 µM and the pEC50 [7] was 5. It also gave an EC50 [8] of 21.7 µM, a pEC50 [8] of 4.68 and an EC50 [9] of 60.7 µM. It also gave a pEC50 [9] of 4.25, an EC50 [10] of 6.88 µM and a pEC50 [10] of 5.16. The Ratio (Rattus norvegicus [11]) was 0.97, the Ratio (Rattus norvegicus [12]) was 0.91 and the Ratio (Rattus norvegicus [13]) was 0.82. It also gave a Ratio (Rattus norvegicus [14]) of 1.
In the case of O=C(COc1ccc(Br)cc1F)c1cc(F)c(O)c(F)c1, the Ratio (Rattus norvegicus [1]) is reported as under 0.6, the IC50 ([2]; read-out: IC50) is reported as 1250 nM and the IC50 ([2]; read-out: pIC50 (converted)) is reported as 1150 nM. The Activity [3] was “Active”.
With COc1ccc(C(=O)COc2ccc(I)cc2)cc1OC the Ratio (Rattus norvegicus [1]) was 1.05 and the Emax [15] was 80.4%.
With O=C(COc1ccc(Br)cc1F)c1ccc(O)cc1 the Ratio (Rattus norvegicus [1]) was 0.76, the Emax [15] was 87.3% and the IC50 ([2]; read-out: IC50) was 2600 nM. The IC50 ([2]; read-out: pIC50 (converted)) was 2240 nM.
N#Cc1c(F)cc(OCC(=O)c2ccc(O)cc2)cc1F gave a Ratio (Rattus norvegicus [1]) of 1.03 and an Emax [15] of 94.2%.
Compound COc1ccc(C(=O)COc2ccc(I)cc2)cc1 has a Ratio (Rattus norvegicus [1]) of 0.97 and an Emax [15] of 93.6%.
In the case of COc1ccc2c(=O)c3oc4cc(I)ccc4c3oc2c1, the inhibition [16] is reported as “inactive”.
With O=c1c2ccccc2oc2c1oc1ccc(Cl)cc12 the inhibition [16] was “inactive”.
With O=C(COc1ccc(O)cc1)c1ccc(O)cc1 the Ratio (Rattus norvegicus [1]) was 1.06 and the Emax [15] was 88.1%.
With O=C(COc1cccc(I)c1)c1ccc(O)cc1 the Ratio (Rattus norvegicus [1]) was 1.02 and the Emax [15] was 102%.
Compound COc1ccc(C(=O)COc2ccc(I)c(C)c2)cc1 has a Ratio (Rattus norvegicus [1]) of 0.97 and an Emax [15] of 95.9%.
Compound O=C(COc1c(F)cc(Br)cc1F)c1ccc(O)cc1 has a Ratio (Rattus norvegicus [1]) of 0.85 and an Emax [15] of 94.6%.
Compound O=C(COc1ccc(Br)cc1F)c1ccc(O)c(O)c1 has a Ratio (Rattus norvegicus [1]) of 0.76, an Emax [15] of 90.3% and an IC50 ([2]; read-out: IC50) of 3440 nM. The IC50 ([2]; read-out: pIC50 (converted)) was 3310 nM, the Activity [3] was “Active” and the Ratio (Rattus norvegicus [4]) was 0.91. For the same compound, the Ratio (Rattus norvegicus [5]) was 0.85, the Ratio (Rattus norvegicus [6]) was 0.79 and the EC50 [7] was 38.2 µM. For the same compound, the pEC50 [7] was 4.42, the EC50 [8] was 35.7 µM and the pEC50 [8] was 4.53. For the same compound, the EC50 [9] was 27 µM, the pEC50 [9] was 4.6 and the Ratio (Rattus norvegicus [11]) was 0.91. It also gave a Ratio (Rattus norvegicus [12]) of 0.93 and a Ratio (Rattus norvegicus [13]) of 0.95.
In the case of O=c1c2ccccc2oc2c1oc1ccc(Br)cc12, the inhibition [16] is reported as “inactive”.
O=C(COc1ccc(Br)cc1Cl)c1ccc(O)cc1 gave a Ratio (Rattus norvegicus [1]) of 0.95 and an Emax [15] of 93.3%.
With Cc1cc(I)ccc1OCC(=O)c1ccc(O)cc1 the Ratio (Rattus norvegicus [1]) was 0.97 and the Emax [15] was 98.3%.
O=C(COc1ccc(Br)cc1)c1ccc(O)cc1 gave a Ratio (Rattus norvegicus [1]) of 0.81 and an Emax [15] of 99.2%.
With NS(=O)(=O)c1ccc(OCC(=O)c2ccc(O)cc2)cc1 the Ratio (Rattus norvegicus [1]) was 1.06 and the Emax [15] was 89.2%.
Compound O=Cc1ccc(OCC(=O)c2ccc(O)cc2)cc1F has a Ratio (Rattus norvegicus [1]) of 1 and an Emax [15] of 106%.
Cc1cc(OCC(=O)c2ccc(O)cc2)ccc1I showed a Ratio (Rattus norvegicus [1]) of 0.96 and an Emax [15] of 97.5%.
In the case of O=c1c2ccc(F)cc2oc2c1oc1ccc(I)cc12, the inhibition [16] is reported as “inactive”.
Compound N#Cc1ccc(OCC(=O)c2ccc(O)cc2)cc1 has a Ratio (Rattus norvegicus [1]) of 0.89 and an Emax [15] of 92.6%.
With O=c1c2ccc(O)cc2oc2c1oc1cc(I)ccc12 the inhibition [16] was “inactive”.
